Experimental data as given in ChEMBL document CHEMBL1147762, “A new chemical tool for exploring the physiological function of the PDE2 isozyme” (Bioorg Med Chem Lett, 2006).
In brackets after ≈: the same amount, converted by molar mass.

Experiments:
[1] = biological target: Type-1 angiotensin II receptor (Homo sapiens) (UniProt P30556); assay: Percentage binding to angiotensin II type1 receptor at 10 uM
[2] = biological target: MAP kinase-activated protein kinase 5 (Homo sapiens) (UniProt Q8IW41); assay: Inhibition of PRAK at 10 uM
[3] = biological target: AMP-activated protein kinase, AMPK (Homo sapiens) (UniProt P54646+O43741+P54619+Q9UGJ0+Q9Y478+Q13131+Q9UGI9); assay: Inhibition of AMPK at 10 uM; format: protein-complex assay
[4] = biological target: Mu-type opioid receptor (Homo sapiens) (UniProt P35372); assay: Percentage binding to opioid mu at 10 uM
[5] = biological target: RAC-alpha serine/threonine-protein kinase (Homo sapiens) (UniProt P31749); assay: Inhibition of PKBalpha at 10 uM
Sequence of RAC-alpha serine/threonine-protein kinase (Homo sapiens) (P31749 whole entry): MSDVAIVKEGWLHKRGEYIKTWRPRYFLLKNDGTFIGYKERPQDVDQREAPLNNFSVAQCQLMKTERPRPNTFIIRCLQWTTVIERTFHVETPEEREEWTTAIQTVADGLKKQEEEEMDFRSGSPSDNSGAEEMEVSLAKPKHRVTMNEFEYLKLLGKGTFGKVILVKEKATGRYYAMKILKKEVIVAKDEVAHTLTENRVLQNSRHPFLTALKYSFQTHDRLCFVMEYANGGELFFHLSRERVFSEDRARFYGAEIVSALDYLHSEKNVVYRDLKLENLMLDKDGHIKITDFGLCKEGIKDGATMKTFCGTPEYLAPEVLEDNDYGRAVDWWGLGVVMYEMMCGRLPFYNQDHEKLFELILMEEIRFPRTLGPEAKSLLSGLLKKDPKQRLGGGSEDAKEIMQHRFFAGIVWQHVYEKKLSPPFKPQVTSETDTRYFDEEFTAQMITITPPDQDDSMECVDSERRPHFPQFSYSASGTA

[6] = biological target: cGMP-specific 3',5'-cyclic phosphodiesterase (Homo sapiens, UniProt O76074); assay: Inhibitory activity against PDE5 by scintillation proximity assay
In short: (§1)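 Scintillation proximity assay for phosphodiesterase inhibition. Enzyme is used at a concentration within the linear range, and its KM was measured. Final substrate concentration is 1 µM, below one-third of KM, so IC50 approximates Ki. Results are means of n experiments with standard deviation.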

[7] = biological target: Cyclooxygenase (Homo sapiens) (UniProt P35354+P23219); assay: Inhibition of COX at 10 uM; format: protein assay
[8] = biological target: Casein kinase II (Homo sapiens) (UniProt P67870+P68400+P19784); assay: Inhibition of CK2 at 10 uM; format: protein-complex assay
Phosphodiesterase 1 = Phosphodiesterase 1 (Homo sapiens, UniProt P54750+Q01064+Q14123); assay: Inhibitory activity against PDE1 by scintillation proximity assay; format: protein assay
In short: (§2)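 Phosphodiesterase inhibition run as a scintillation proximity assay, with enzyme at a concentration in the linear range. Final substrate was 1 µM, below one-third of the enzyme K_M, so that IC50 approximates Ki. Values are means of n experiments with standard deviation.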

[9] = biological target: Vasopressin V1 receptor (Homo sapiens) (UniProt P37288+P47901); assay: Percentage binding to vasopressin V1 at 10 uM; format: protein assay
[10] = biological target: Substance-P receptor (Homo sapiens) (UniProt P25103); assay: Percentage binding to neurokinin K1 at 10 uM
[11] = biological target: Muscarinic acetylcholine receptor M2 (Homo sapiens) (UniProt P08172); assay: Percentage binding to muscarinic M2 at 10 uM
[12] = biological target: Casein kinase I (Homo sapiens) (UniProt Q9HCP0+P78368+P48730+P49674+P48729); assay: Inhibition of CK1 at 10 uM; format: protein assay
[13] = biological target: Voltage-gated L-type calcium channel (Homo sapiens, UniProt Q13936+Q13698+Q01668+O60840); assay: Percentage binding to Ca2+ channel L at 10 uM; format: protein assay
[14] = biological target: Mitogen-activated protein kinase 14 (Homo sapiens) (UniProt Q16539); assay: Inhibition of SAPK2a at 10 uM
[15] = biological target: Adenosine receptor A2a (Homo sapiens) (UniProt P29274); assay: Percentage binding to adenosine A2a receptor at 10 uM
[16] = Half life in rat; format: ADME, organism-based; conditions: Sprague-Dawley, in vivo
In short: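 Sprague–Dawley rats were dosed intravenously at 1 mg/kg in EtOH:PEG 400:H2O (1:4:5) and orally at 30 mg/kg in 0.5% methylcellulose.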

[17] = biological target: MAP kinase-activated protein kinase 2 (Homo sapiens) (UniProt P49137); assay: Inhibition of MAPKAPK2 at 10 uM
[18] = biological target: Serine/threonine-protein kinase Nek6 (Homo sapiens) (UniProt Q9HC98); assay: Inhibition of NEK6 at 10 uM
[19] = biological target: Adenosine receptor A3 (Homo sapiens) (UniProt P0DMS8); assay: Percentage binding to adenosine A3 receptor at 10 uM
Sequence of Adenosine receptor A3 (Homo sapiens) (P0DMS8 whole entry): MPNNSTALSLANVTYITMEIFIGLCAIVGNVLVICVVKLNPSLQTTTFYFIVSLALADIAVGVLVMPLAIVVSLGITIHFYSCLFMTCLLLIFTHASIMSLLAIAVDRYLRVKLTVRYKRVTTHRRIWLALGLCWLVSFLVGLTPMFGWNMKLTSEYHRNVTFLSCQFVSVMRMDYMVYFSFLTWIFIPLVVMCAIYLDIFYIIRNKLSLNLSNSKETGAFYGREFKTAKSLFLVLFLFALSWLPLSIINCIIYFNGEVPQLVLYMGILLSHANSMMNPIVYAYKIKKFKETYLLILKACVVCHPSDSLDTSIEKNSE

[20] = biological target: 3',5'-cyclic-AMP phosphodiesterase 4C (Homo sapiens, UniProt Q08493); assay: Inhibitory activity against PDE4C by scintillation proximity assay; in short: as §1
Sequence of 3',5'-cyclic-AMP phosphodiesterase 4C (Q08493 whole entry): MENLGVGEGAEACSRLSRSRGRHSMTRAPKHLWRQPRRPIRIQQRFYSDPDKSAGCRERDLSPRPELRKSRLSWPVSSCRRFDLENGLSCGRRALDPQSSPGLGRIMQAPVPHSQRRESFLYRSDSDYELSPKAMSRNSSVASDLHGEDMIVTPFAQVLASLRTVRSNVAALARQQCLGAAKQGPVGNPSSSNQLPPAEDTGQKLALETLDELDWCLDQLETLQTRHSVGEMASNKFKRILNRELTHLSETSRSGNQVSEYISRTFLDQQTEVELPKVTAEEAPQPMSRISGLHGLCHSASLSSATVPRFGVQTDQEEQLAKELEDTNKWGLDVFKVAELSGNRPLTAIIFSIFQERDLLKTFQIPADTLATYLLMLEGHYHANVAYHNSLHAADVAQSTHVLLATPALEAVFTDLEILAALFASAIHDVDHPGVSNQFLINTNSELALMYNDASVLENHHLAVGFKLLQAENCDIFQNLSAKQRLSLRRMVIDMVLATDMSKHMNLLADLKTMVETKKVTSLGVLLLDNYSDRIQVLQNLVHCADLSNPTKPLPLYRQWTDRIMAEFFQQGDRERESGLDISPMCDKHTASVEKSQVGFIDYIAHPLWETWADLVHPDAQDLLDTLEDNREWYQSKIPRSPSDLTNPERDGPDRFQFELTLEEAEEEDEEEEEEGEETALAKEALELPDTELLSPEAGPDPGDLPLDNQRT

[21] = biological target: Tyrosine-protein kinase CSK (Homo sapiens) (UniProt P41240); assay: Inhibition of CSK at 10 uM
Sequence of Tyrosine-protein kinase CSK (Homo sapiens) (P41240 2-450 limits assumed): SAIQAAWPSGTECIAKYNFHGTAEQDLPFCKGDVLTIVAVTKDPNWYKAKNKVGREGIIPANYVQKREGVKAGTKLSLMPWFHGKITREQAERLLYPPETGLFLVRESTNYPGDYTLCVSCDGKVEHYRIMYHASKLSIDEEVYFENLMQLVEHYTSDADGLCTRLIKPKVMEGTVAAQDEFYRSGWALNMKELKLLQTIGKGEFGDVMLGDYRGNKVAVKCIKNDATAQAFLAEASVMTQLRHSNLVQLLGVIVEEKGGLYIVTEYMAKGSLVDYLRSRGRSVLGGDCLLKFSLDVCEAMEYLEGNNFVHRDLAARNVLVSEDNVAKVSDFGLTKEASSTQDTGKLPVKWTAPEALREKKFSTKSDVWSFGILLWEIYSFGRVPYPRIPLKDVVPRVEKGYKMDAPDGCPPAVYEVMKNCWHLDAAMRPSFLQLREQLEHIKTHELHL

[22] = Percentage binding to GABA at 10 uM
In short: (§3)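 Single-concentration screen within a panel of 54 receptors and ion channels, measuring binding or interaction at each target.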

Phosphodiesterase 3 = Phosphodiesterase 3 (Homo sapiens, UniProt Q14432+Q13370); assay: Inhibitory activity against PDE3 by scintillation proximity assay; format: protein assay; in short: as §2
[23] = biological target: Dual specificity mitogen-activated protein kinase kinase 1 (Homo sapiens) (UniProt Q02750); assay: Inhibition of MKK1 at 10 uM
Sequence of Dual specificity mitogen-activated protein kinase kinase 1 (Homo sapiens) (Q02750 whole entry): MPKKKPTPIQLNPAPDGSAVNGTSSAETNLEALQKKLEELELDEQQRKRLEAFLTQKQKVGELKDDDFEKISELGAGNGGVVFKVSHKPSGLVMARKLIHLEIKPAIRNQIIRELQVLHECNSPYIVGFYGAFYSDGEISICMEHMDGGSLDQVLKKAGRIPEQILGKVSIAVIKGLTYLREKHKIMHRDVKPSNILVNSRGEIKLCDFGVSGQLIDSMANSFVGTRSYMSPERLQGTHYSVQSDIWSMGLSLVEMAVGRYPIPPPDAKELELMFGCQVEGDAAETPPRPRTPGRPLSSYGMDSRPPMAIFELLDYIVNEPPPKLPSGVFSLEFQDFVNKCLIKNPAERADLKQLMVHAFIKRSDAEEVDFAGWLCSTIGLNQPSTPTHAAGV

[24] = biological target: Ribosomal protein S6 kinase alpha-1 (Homo sapiens) (UniProt Q15418); assay: Inhibition of RSK1 at 10 uM
Sequence of Ribosomal protein S6 kinase alpha-1 (Homo sapiens) (Q15418 whole entry): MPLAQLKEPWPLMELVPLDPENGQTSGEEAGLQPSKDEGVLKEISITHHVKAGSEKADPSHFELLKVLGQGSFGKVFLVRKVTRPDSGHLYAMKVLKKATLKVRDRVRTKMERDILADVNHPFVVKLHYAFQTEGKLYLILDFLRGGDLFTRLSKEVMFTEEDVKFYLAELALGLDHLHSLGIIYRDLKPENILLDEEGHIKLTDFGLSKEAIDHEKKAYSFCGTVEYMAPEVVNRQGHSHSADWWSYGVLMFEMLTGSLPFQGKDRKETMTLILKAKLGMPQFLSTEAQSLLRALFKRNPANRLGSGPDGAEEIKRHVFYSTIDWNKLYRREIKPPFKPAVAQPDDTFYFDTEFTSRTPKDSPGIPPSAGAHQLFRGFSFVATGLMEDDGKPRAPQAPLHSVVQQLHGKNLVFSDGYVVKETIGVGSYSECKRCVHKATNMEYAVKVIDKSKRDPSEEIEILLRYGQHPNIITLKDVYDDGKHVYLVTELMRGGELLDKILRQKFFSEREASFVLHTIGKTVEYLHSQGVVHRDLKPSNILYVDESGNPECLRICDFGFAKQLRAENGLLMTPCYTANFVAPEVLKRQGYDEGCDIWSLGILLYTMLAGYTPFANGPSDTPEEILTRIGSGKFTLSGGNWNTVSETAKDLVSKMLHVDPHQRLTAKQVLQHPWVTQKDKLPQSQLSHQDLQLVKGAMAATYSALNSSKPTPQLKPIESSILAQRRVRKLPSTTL

[25] = biological target: Sodium-dependent dopamine transporter (Homo sapiens) (UniProt Q01959); assay: Activity against dopamine uptake at 10 uM
[26] = Turbidimetric solubility at pH 7; format: ADME, organism-based, Homo sapiens
[27] = biological target: Histamine H1 receptor (Homo sapiens) (UniProt P35367); assay: Percentage binding to histamine H1 at 10 uM
[28] = Tmax in rat; format: ADME, organism-based; conditions: Sprague-Dawley, in vivo
[29] = biological target: Beta-1 adrenergic receptor (Homo sapiens) (UniProt P08588); assay: Percentage binding to adrenergic beta-1 receptor at 10 uM
[30] = Half life in rat liver microsome; format: ADME; conditions: liver microsomes
[31] = biological target: Histamine H2 receptor (Homo sapiens) (UniProt P25021); assay: Percentage binding to histamine H2 at 10 uM
[32] = biological target: Muscarinic acetylcholine receptor M1 (Homo sapiens) (UniProt P11229); assay: Percentage binding to muscarinic M1 at 10 uM
Sequence of Muscarinic acetylcholine receptor M1 (Homo sapiens) (P11229 whole entry): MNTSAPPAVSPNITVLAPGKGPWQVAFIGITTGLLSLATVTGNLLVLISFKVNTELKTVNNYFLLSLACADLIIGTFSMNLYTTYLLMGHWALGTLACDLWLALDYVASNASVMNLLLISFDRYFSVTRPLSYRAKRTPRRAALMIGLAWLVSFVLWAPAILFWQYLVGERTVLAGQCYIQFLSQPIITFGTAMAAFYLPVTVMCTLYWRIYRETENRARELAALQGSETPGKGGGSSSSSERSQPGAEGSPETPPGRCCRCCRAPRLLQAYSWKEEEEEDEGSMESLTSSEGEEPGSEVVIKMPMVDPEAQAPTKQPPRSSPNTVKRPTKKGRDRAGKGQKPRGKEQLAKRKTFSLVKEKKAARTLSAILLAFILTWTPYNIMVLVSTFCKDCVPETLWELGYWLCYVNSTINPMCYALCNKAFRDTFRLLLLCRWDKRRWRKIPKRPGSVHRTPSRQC

[33] = biological target: Glutamate receptor ionotropic kainate (Homo sapiens) (UniProt P39086+Q16478+Q16099+Q13002+Q13003); assay: Percentage binding to kainate receptor at 10 uM; format: protein-complex assay
[34] = biological target: Serine/threonine-protein kinase Nek2 (Homo sapiens) (UniProt P51955); assay: Inhibition of NEK2 at 10 uM
[35] = biological target: Ribosomal protein S6 kinase alpha-5 (Homo sapiens) (UniProt O75582); assay: Inhibition of MSK1 at 10 uM
[36] = biological target: Polyunsaturated fatty acid 5-lipoxygenase (Homo sapiens) (UniProt P09917); assay: Inhibition of 5LOX at 10 uM
Sequence of Polyunsaturated fatty acid 5-lipoxygenase (Homo sapiens) (P09917 whole entry): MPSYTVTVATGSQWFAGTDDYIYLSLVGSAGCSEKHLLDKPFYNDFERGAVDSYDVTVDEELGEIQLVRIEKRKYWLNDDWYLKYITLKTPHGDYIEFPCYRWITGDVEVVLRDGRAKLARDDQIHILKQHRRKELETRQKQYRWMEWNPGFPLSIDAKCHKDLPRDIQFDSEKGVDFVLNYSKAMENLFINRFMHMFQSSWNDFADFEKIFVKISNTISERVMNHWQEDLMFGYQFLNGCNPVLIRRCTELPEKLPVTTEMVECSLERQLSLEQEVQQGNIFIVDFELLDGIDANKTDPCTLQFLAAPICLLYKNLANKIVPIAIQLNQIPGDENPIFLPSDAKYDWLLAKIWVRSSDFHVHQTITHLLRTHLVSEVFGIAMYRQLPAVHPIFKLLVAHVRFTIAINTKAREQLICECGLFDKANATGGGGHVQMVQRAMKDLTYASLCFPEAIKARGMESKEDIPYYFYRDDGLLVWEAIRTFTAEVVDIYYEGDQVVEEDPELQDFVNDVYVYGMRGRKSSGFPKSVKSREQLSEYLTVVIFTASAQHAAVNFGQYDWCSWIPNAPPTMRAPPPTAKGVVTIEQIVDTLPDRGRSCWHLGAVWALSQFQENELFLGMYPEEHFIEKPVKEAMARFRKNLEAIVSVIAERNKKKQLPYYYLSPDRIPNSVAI

[37] = biological target: 3',5'-cyclic-AMP phosphodiesterase 4B (Homo sapiens, UniProt Q07343); assay: Inhibitory activity against PDE4B by scintillation proximity assay; in short: as §2
[38] = biological target: cGMP-dependent 3',5'-cyclic phosphodiesterase (Homo sapiens, UniProt O00408); assay: Inhibitory activity against PDE2 by scintillation proximity assay; in short: as §2
[39] = biological target: Phosphorylase kinase (Homo sapiens) (UniProt P15735+P46020+P46019+Q93100+Q16816); assay: Inhibition of PHK at 10 uM; format: protein-complex assay
[40] = biological target: Voltage-dependent L-type calcium channel subunit alpha-1D (Homo sapiens) (UniProt Q01668); assay: Percentage binding to Ca2+ channel D at 10 uM; in short: as §3
[41] = biological target: Muscarinic acetylcholine receptor M4 (Homo sapiens) (UniProt P08173); assay: Percentage binding to muscarinic M4 at 10 uM
Sequence of Muscarinic acetylcholine receptor M4 (Homo sapiens) (P08173 whole entry): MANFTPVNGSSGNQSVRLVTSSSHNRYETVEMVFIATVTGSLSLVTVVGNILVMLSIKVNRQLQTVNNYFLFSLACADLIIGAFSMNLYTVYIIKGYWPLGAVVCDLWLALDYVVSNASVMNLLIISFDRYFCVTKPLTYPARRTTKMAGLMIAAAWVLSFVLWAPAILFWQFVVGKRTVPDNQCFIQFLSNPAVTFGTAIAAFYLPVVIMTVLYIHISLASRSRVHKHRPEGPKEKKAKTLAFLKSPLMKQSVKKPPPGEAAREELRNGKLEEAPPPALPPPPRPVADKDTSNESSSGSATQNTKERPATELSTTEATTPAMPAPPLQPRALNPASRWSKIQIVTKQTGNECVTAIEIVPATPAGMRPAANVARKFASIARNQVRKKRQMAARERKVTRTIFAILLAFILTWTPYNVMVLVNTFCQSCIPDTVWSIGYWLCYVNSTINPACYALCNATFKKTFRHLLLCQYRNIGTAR

- Activity [1]: 11%
- inhibition [2]: 28%
- inhibition [3]: 8%
- Activity [4]: 3%
- inhibition [5]: 14%
- IC50 [6]: > 16 µM
- inhibition [7]: 0%
- inhibition [8]: 32%
- IC50 (Phosphodiesterase 1): > 16 µM
- Activity [9]: 5%
- Activity [10]: 0%
- Activity [11]: 0%
- inhibition [12]: 10%
- Activity [13]: 0%
- inhibition [14]: 0%
- Activity [15]: 24%
- half-life [16]: 96 min
- inhibition [17]: 8%
- inhibition [18]: 7%
- Activity [19]: 35%
- IC50 [20]: > 16 µM
- inhibition [21]: 5%
- Activity [22]: 3%
- IC50 (Phosphodiesterase 3): > 16 µM
- inhibition [23]: 0%
- inhibition [24]: 1%
- Activity [25]: 11%
- solubility kinetic [26]: 55 µg/mL (≈ 175 µM)
- Activity [27]: 7%
- Tmax [28]: 48 min
- Activity [29]: 15%
- half-life [30]: 83 min
- Activity [31]: 0%
- Activity [32]: 9%
- Activity [33]: 0%
- inhibition [34]: 0%
- inhibition [35]: 6%
- inhibition [36]: 35%
- IC50 [37]: > 16 µM
- IC50 [38]: 40 nM
- inhibition [39]: 0%
- Activity [40]: 0%
- Activity [41]: 1%
Compound: CN1C(=O)C(C(=O)Nc2nncs2)c2cc3occc3cc21 (stereo not drawn)
